# Results published in ChEMBL document CHEMBL1649165, “Activity profile in vitro of micafungin against Spanish clinical isolates of common and emerging species of yeasts and molds” (2009).
# How the values were obtained:
# Format in all cases: functional
# Candida metapsilosis = test: Antimicrobial activity against Candida metapsilosis by broth microdilution method; settings: Lodderomyces metapsilosis
# Outline: (§1)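 Clinical isolates from human patients, tested by broth microdilution using the AFST-EUCAST reference procedure for fermentative yeasts. The MIC was read per that reference method.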
# [1] = test system: Cladophialophora bantiana; test: Antimicrobial activity against Cladophialophora bantiana by broth microdilution method
# Outline: (§2)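 Clinical mould isolates, tested by broth microdilution using the AFST-EUCAST reference method for filamentous fungi. For echinocandins, the endpoint was the minimum effective concentration: the lowest drug concentration giving aberrant hyphal growth, read with an inverted microscope.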
# Aspergillus niger = test: Antimicrobial activity against Aspergillus niger by broth microdilution method; outline: as §2
# [2] = Antimicrobial activity against Rhizopus microsporus by broth microdilution method
# Outline: (§3)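 Filamentous fungus clinical isolates tested by the AFST-EUCAST reference broth microdilution method for moulds. For echinocandins, the endpoint was the minimum effective concentration: the lowest drug concentration giving aberrant hyphal growth, read with an inverted microscope.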
# Lomentospora prolificans = test: Antimicrobial activity against Scedosporium prolificans by broth microdilution method; outline: as §3
# Papiliotrema laurentii = test: Antimicrobial activity against Cryptococcus laurentii by broth microdilution method
# Outline: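 Clinical isolates of nonfermentative yeasts, tested by broth microdilution following EUCAST recommendations. The only change from that method was a minor modification to improve growth.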
# Paecilomyces variotii = test: Antimicrobial activity against Paecilomyces variotii by broth microdilution method; outline: as §3
# Magnusiomyces capitatus = test: Antimicrobial activity against Dipodascus capitatus by broth microdilution method
# Aspergillus = test: Antimicrobial activity against Aspergillus spp. by broth microdilution method; outline: as §2
# Trichosporon asahii = test: Antimicrobial activity against Trichosporon asahii by broth microdilution method
# Outline: (§4)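 Nonfermentative yeast clinical isolates (Rhodotorula, Trichosporon) tested by broth microdilution. The EUCAST yeast recommendations were followed strictly, with one minor modification to improve growth. MIC was read as the endpoint.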
# Trichosporon ovoides = test: Antimicrobial activity against Trichosporon ovoides by broth microdilution method; outline: as §4
# Trichosporon = test: Antimicrobial activity against Trichosporon spp. by broth microdilution method; outline: as §4
# Exophiala jeanselmei = test: Antimicrobial activity against Exophiala jeanselmei by broth microdilution method
# Rhizomucor = test: Antimicrobial activity against Rhizomucor spp.by broth microdilution method; outline: as §3
# Saksenaea vasiformis = test: Antimicrobial activity against Saksenaea vasiformis by broth microdilution method; outline: as §3
# Pichia kudriavzevii = test: Antimicrobial activity against Candida krusei by broth microdilution method; outline: as §1
# Neurospora sitophila = test: Antimicrobial activity against Chrysonilia sitophila by broth microdilution method; outline: as §2
# Trichosporon dermatis = test: Antimicrobial activity against Trichosporon dermatis by broth microdilution method; settings: Cutaneotrichosporon dermatis; outline: as §4
# Aspergillus sclerotiorum = test: Antimicrobial activity against Aspergillus sclerotiorum by broth microdilution method; outline: as §2
# Aspergillus sydowii = test: Antimicrobial activity against Aspergillus sydowii by broth microdilution method; outline: as §2
# [Candida] inconspicua = Antimicrobial activity against Candida inconspicua by broth microdilution method; settings: Pichia inconspicua; outline: as §1
# Candida parapsilosis = test: Antimicrobial activity against Candida parapsilosis by broth microdilution method; settings: Lodderomyces parapsilosis; outline: as §1
# Yarrowia lipolytica = test: Antimicrobial activity against Yarrowia lipolytica by broth microdilution method
# Aspergillus fumigatus = test: Antimicrobial activity against Aspergillus fumigatus by broth microdilution method; outline: as §2
# Beauveria bassiana = test: Antimicrobial activity against Beauveria bassiana by broth microdilution method; outline: as §2
# Trichoderma = test: Antimicrobial activity against Trichoderma spp. by broth microdilution method; outline: as §3
# [Candida] zeylanoides = Antimicrobial activity against Candida zeylanoides by broth microdilution method; settings: Dujonia zeylanoides; outline: as §1
# Geotrichum candidum = test: Antimicrobial activity against Galactomyces geotrichum by broth microdilution method
# Lichtheimia corymbifera = test: Antimicrobial activity against Mycocladus corymbiferus by broth microdilution method; outline: as §3
# Nakaseomyces glabratus = test: Antimicrobial activity against Candida glabrata by broth microdilution method; outline: as §1
# Cladosporium = test: Antimicrobial activity against Cladosporium spp. by broth microdilution method; outline: as §2
# Pichia norvegensis = test: Antimicrobial activity against Candida norvegensis by broth microdilution method; outline: as §1
# Wickerhamomyces anomalus = test: Antimicrobial activity against Candida pelliculosa by broth microdilution method; settings: Hansenula anomala; outline: as §1
# Saccharomyces cerevisiae = test: Antimicrobial activity against Saccharomyces cerevisiae by broth microdilution method
# Paecilomyces lilacinus = test: Antimicrobial activity against Paecilomyces lilacinus by broth microdilution method; settings: Purpureocillium lilacinum; outline: as §3
# Candida albicans = test: Antimicrobial activity against Candida albicans by broth microdilution method; outline: as §1
# [3] = Antimicrobial activity against Hormographiella aspergillata by broth microdilution method; settings: Coprinopsis cinerea; outline: as §3
# Aspergillus versicolor = test: Antimicrobial activity against Aspergillus versicolor by broth microdilution method; outline: as §2
# Debaryomyces hansenii = test: Antimicrobial activity against Candida famata by broth microdilution method; outline: as §1
# Alternaria alternata = test: Antimicrobial activity against Alternaria alternata by broth microdilution method; outline: as §2
# Trichosporon jirovecii = test: Antimicrobial activity against Trichosporon jirovecii by broth microdilution method; settings: Cutaneotrichosporon jirovecii; outline: as §4
compound,measurement,setting,value
C[C@@H](c1ncncc1F)[C@](O)(Cn1cncn1)c1ccc(F)cc1F [VORICONAZOLE],MIC50,Candida metapsilosis,0.12 µg/mL
same,MIC90,Candida metapsilosis,> 8 µg/mL
same,MIC50,[1],0.06 µg/mL
same,MIC90,[1],> 8 µg/mL
same,MIC50,Aspergillus niger,1 µg/mL
same,MIC90,Aspergillus niger,2 µg/mL
same,MIC50,[2],> 8 µg/mL
same,MIC90,[2],> 8 µg/mL
same,MIC50,Lomentospora prolificans,> 8 µg/mL
same,MIC90,Lomentospora prolificans,> 8 µg/mL
same,MIC50,Papiliotrema laurentii,0.5 µg/mL
same,MIC90,Papiliotrema laurentii,> 8 µg/mL
same,MIC50,Paecilomyces variotii,1 µg/mL
same,MIC90,Paecilomyces variotii,> 8 µg/mL
same,MIC50,Magnusiomyces capitatus,0.5 µg/mL
same,MIC90,Magnusiomyces capitatus,1 µg/mL
same,MIC50,Aspergillus,0.25 µg/mL
same,MIC90,Aspergillus,> 8 µg/mL
same,MIC50,Trichosporon asahii,0.25 µg/mL
same,MIC90,Trichosporon asahii,> 8 µg/mL
same,MIC50,Trichosporon ovoides,0.5 µg/mL
same,MIC90,Trichosporon ovoides,> 8 µg/mL
same,MIC50,Trichosporon,0.5 µg/mL
same,MIC90,Trichosporon,> 8 µg/mL
same,MIC50,Exophiala jeanselmei,0.06 µg/mL
same,MIC90,Exophiala jeanselmei,> 8 µg/mL
same,MIC50,Rhizomucor,> 8 µg/mL
same,MIC90,Rhizomucor,> 8 µg/mL
same,MIC50,Saksenaea vasiformis,> 8 µg/mL
same,MIC90,Saksenaea vasiformis,> 8 µg/mL
same,MIC50,Pichia kudriavzevii,0.25 µg/mL
same,MIC90,Pichia kudriavzevii,0.5 µg/mL
same,MIC50,Neurospora sitophila,4 µg/mL
same,MIC90,Neurospora sitophila,> 8 µg/mL
same,MIC50,Trichosporon dermatis,0.5 µg/mL
same,MIC90,Trichosporon dermatis,> 8 µg/mL
same,MIC50,Aspergillus sclerotiorum,0.25 µg/mL
same,MIC90,Aspergillus sclerotiorum,> 8 µg/mL
same,MIC50,Aspergillus sydowii,1 µg/mL
same,MIC90,Aspergillus sydowii,2 µg/mL
same,MIC50,[Candida] inconspicua,0.12 µg/mL
same,MIC90,[Candida] inconspicua,> 8 µg/mL
same,MIC50,Candida parapsilosis,0.02 µg/mL
same,MIC90,Candida parapsilosis,0.02 µg/mL
same,MIC50,Yarrowia lipolytica,0.5 µg/mL
same,MIC90,Yarrowia lipolytica,2 µg/mL
same,MIC50,Aspergillus fumigatus,0.5 µg/mL
same,MIC90,Aspergillus fumigatus,1 µg/mL
same,MIC50,Beauveria bassiana,4 µg/mL
same,MIC90,Beauveria bassiana,> 8 µg/mL
same,MIC50,Trichoderma,4 µg/mL
same,MIC90,Trichoderma,> 8 µg/mL
same,MIC50,[Candida] zeylanoides,0.12 µg/mL
same,MIC90,[Candida] zeylanoides,> 8 µg/mL
same,MIC50,Geotrichum candidum,0.5 µg/mL
same,MIC90,Geotrichum candidum,1 µg/mL
same,MIC50,Lichtheimia corymbifera,> 8 µg/mL
same,MIC90,Lichtheimia corymbifera,> 8 µg/mL
same,MIC50,Nakaseomyces glabratus,0.12 µg/mL
same,MIC90,Nakaseomyces glabratus,1 µg/mL
same,MIC50,Cladosporium,0.06 µg/mL
same,MIC90,Cladosporium,> 8 µg/mL
same,MIC50,Pichia norvegensis,0.12 µg/mL
same,MIC90,Pichia norvegensis,> 8 µg/mL
same,MIC50,Wickerhamomyces anomalus,0.12 µg/mL
same,MIC90,Wickerhamomyces anomalus,> 8 µg/mL
same,MIC50,Saccharomyces cerevisiae,0.06 µg/mL
same,MIC90,Saccharomyces cerevisiae,0.5 µg/mL
same,MIC50,Paecilomyces lilacinus,0.5 µg/mL
same,MIC90,Paecilomyces lilacinus,> 8 µg/mL
same,MIC50,Candida albicans,0.02 µg/mL
same,MIC90,Candida albicans,0.02 µg/mL
same,MIC50,[3],4 µg/mL
same,MIC90,[3],> 8 µg/mL
same,MIC50,Aspergillus versicolor,1 µg/mL
same,MIC90,Aspergillus versicolor,2 µg/mL
same,MIC50,Debaryomyces hansenii,0.12 µg/mL
same,MIC90,Debaryomyces hansenii,> 8 µg/mL
same,MIC50,Alternaria alternata,4 µg/mL
same,MIC90,Alternaria alternata,> 8 µg/mL
same,MIC50,Trichosporon jirovecii,0.5 µg/mL
same,MIC90,Trichosporon jirovecii,> 8 µg/mL
